Laboratory results published in ChEMBL document CHEMBL4619820, “Development of Novel AKR1C3 Inhibitors as New Potential Treatment for Castration-Resistant Prostate Cancer” (J Med Chem, 2020).
Active and inactive are the calls of the source.

Legend:
Format in all cases: functional, cell-based
CWR22R [1] = assay: Induction of apoptosis in human 22Rv1 cells pre-incubated for 2 hrs before addition of pregnenolone for 24 hrs
CWR22R [2] = assay: Inhibition of pregnenolone-induced cell proliferation of human 22Rv1 cells at 10 uM pre-incubated for 2 hrs before pregnenolone stimulation for 72 hrs by alamar blue assay
Summary of the method: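 22Rv1 cells (AKR1C3- and AR-expressing) pretreated 2 h with agents, then cultured 72 h with 20 nM pregnenolone; viable cell number given as percent of pregnenolone-free control.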

CWR22R [3] = assay: Inhibition of AR mRNA expression in human 22Rv1 cells at 10 uM pre-incubated for 2 hrs before pregnenolone stimulation for 24 hrs by RT-qPCR analysis
Summary of the method: (§1)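 22Rv1 cells pretreated 2 h with test agents, then stimulated 24 h with 20 nM pregnenolone; AR, TMPRSS2 and PSA mRNA measured by RT-qPCR, given as ratio to pregnenolone-free control.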

CWR22R [4] = assay: Induction of ROS generation in human 22Rv1 cells at 10 uM by DCFH-DA dye based flow cytometric analysis
Summary of the method: (§2)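 22Rv1 cells exposed 3 h to 10 μM inhibitor and/or abiraterone, or 50 μM enzalutamide; intracellular ROS by flow cytometry as DCF-positive cells, percent of vehicle control.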

CWR22R [5] = assay: Inhibition of TMPRSS2 mRNA expression in human 22Rv1 cells at 10 uM pre-incubated for 2 hrs before pregnenolone stimulation for 24 hrs by RT-qPCR analysis; summary of the method: as §1
CWR22R [6] = assay: Inhibition of PSA mRNA expression in human 22Rv1 cells at 10 uM pre-incubated for 2 hrs before pregnenolone stimulation for 24 hrs by RT-qPCR analysis; summary of the method: as §1
CWR22R [7] = assay: Induction of ROS generation in human 22Rv1 cells at 50 uM by DCFH-DA dye based flow cytometric analysis; summary of the method: as §2
CWR22R [8] = assay: Induction of apoptosis in human 22Rv1 cells assessed as effect on Bax protein expression level at 50 uM pre-incubated for 2 hrs before addition of pregnenolone for 24 hrs by Western blot analysis
Summary of the method: (§3)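 Apoptotic markers in 22Rv1: 2 h pretreatment with or without 10 μM inhibitor and/or 50 μM enzalutamide, then 24 h 20 nM pregnenolone; Bax/Bcl-2 ratio as percent of control; cleaved caspase-3 also by immunofluorescence with DAPI.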

CWR22R [9] = assay: Induction of apoptosis in human 22Rv1 cells assessed as effect on cleaved PARP protein expression level at 50 uM pre-incubated for 2 hrs before addition of pregnenolone for 24 hrs by Western blot analysis; summary of the method: as §3
CWR22R [10] = assay: Induction of cell death in human 22Rv1 cells 50 uM pre-incubated for 2 hrs before addition of pregnenolone for 24 hrs
CWR22R [11] = assay: Induction of apoptosis in human 22Rv1 cells assessed as effect on cleaved caspase-3 protein expression level at 50 uM pre-incubated for 2 hrs before addition of pregnenolone for 24 hrs by Western blot analysis; summary of the method: as §3
CWR22R [12] = assay: Induction of apoptosis in human 22Rv1 cells assessed as increase in cleaved caspase-3 level at 50 uM pre-incubated for 2 hrs before addition of pregnenolone for 24 hrs by Western blot analysis; summary of the method: as §3

C[C@]12CC[C@H](O)CC1=CC[C@@H]1[C@@H]2CC[C@]2(C)C(c3cccnc3)=CC[C@@H]12
active: Activity (CWR22R [1]) | inhibition (CWR22R [2]) | inhibition (CWR22R [3]) | Activity (CWR22R [4]) | inhibition (CWR22R [5]) | inhibition (CWR22R [6])

CNC(=O)c1ccc(N2C(=S)N(c3ccc(C#N)c(C(F)(F)F)c3)C(=O)C2(C)C)cc1F
active: inhibition (CWR22R [2]) | Activity (CWR22R [7]) | Activity (CWR22R [8]) | inhibition (CWR22R [3]) | Activity (CWR22R [9]) | Activity (CWR22R [10]) | inhibition (CWR22R [5]) | inhibition (CWR22R [6]) | Activity (CWR22R [11]) | Activity (CWR22R [12])
